Results taken from ChEMBL document CHEMBL4706672 (J Med Chem, 2021).
Active and inactive are the calls of the source. The rule behind the calls is not given here.

How the values were obtained:
BXPC-3 [1] = test: Reduction in NQO1 expression in human BxPC-3 cells at 2 to 6 uM incubated for 16 hrs in presence of protein synthesis inhibitor cycloheximide by western blot analysis; settings: dose 2-6 µM
[2] = biological target: Protein cereblon/Histone-lysine N-methyltransferase PRDM16 (Homo sapiens) (UniProt Q96SW2+Q9HAZ2); test: Protac activity at CRBN/PRDM16 in human BxPC-3 cells assessed as PRDM16 degradation incubated for 16 hrs by proteomic analysis; assay type: cell-based
How it was run: (§1)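 TMT 10plex proteomics. […] Samples (75 μg) were reduced with DTT, alkylated with 2-chloroacetamide, acetone-precipitated, trypsin-digested overnight at 37 °C and TMT-labeled for LC-MS/MS relative quantitation.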

[3] = Upregulation of AKR1C2 protein levels in human BxPC-3 cells incubated for 16 hrs by proteomic analysis; assay type: functional
How it was run: (§2)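 BxPC-3 cells exposed 16 h in triplicate (control, PROTAC) or duplicate (other arms); lysed in RIPA at 4 °C, 75 μg protein per sample. Reduced with DTT (1 h, 55 °C), alkylated with 2-chloroacetamide, acetone-precipitated, trypsin-digested overnight at 37 °C, TMT 10plex labelled, relative quantitation by LC-tandem MS.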

[4] = Selectivity index, ratio of IC50 for antiproliferative activity against human HEK293 cell by MTT assay to IC50 for inhibition of IL-6 induced STAT3 transcription in human HEK293 cells
How it was run: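 HEK-293 cells carrying an SIE-luc2P STAT3 reporter, seeded 10,000/well, stimulated with IL6 at 100 ng/ml for 24 h, then given compound for 24 h; luciferase reagent added and luminescence read after 5 min. A parallel 24 h MTT assay was run in the same cells. Mean ± SD of three independent experiments.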

BXPC-3 [5] = test: Reduction in NQO1 expression in human BxPC-3 cells at 2 to 6 uM incubated for 12 hrs in presence of proteasome inhibitor MG132 by western blot analysis; assay type: functional, cell-based; settings: dose 2-6 µM
How it was run: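 Immunoblot of BxPC-3 cells given a 2 h pretreatment with MG132 at 10 μM, then test agent for 12 h. Cell lysis, BCA assay, SDS-PAGE/PVDF, probed for STAT3, pSTAT3 and NQO1 with GAPDH as reference.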

[6] = Upregulation of MPV17 protein levels in human BxPC-3 cells incubated for 16 hrs by proteomic analysis; assay type: functional
How it was run: as §2

[7] = biological target: Protein cereblon/Pleckstrin homology-like domain family B member 1 (Homo sapiens) (UniProt Q96SW2+Q86UU1); test: Protac activity at CRBN/PHLDB1 in human BxPC-3 cells assessed as PHLDB1 degradation incubated for 16 hrs by proteomic analysis; assay type: cell-based
Chain of Protein cereblon/Pleckstrin homology-like domain family B member 1 (Homo sapiens) (Q86UU1 whole entry, looked up, the tested form may be a part): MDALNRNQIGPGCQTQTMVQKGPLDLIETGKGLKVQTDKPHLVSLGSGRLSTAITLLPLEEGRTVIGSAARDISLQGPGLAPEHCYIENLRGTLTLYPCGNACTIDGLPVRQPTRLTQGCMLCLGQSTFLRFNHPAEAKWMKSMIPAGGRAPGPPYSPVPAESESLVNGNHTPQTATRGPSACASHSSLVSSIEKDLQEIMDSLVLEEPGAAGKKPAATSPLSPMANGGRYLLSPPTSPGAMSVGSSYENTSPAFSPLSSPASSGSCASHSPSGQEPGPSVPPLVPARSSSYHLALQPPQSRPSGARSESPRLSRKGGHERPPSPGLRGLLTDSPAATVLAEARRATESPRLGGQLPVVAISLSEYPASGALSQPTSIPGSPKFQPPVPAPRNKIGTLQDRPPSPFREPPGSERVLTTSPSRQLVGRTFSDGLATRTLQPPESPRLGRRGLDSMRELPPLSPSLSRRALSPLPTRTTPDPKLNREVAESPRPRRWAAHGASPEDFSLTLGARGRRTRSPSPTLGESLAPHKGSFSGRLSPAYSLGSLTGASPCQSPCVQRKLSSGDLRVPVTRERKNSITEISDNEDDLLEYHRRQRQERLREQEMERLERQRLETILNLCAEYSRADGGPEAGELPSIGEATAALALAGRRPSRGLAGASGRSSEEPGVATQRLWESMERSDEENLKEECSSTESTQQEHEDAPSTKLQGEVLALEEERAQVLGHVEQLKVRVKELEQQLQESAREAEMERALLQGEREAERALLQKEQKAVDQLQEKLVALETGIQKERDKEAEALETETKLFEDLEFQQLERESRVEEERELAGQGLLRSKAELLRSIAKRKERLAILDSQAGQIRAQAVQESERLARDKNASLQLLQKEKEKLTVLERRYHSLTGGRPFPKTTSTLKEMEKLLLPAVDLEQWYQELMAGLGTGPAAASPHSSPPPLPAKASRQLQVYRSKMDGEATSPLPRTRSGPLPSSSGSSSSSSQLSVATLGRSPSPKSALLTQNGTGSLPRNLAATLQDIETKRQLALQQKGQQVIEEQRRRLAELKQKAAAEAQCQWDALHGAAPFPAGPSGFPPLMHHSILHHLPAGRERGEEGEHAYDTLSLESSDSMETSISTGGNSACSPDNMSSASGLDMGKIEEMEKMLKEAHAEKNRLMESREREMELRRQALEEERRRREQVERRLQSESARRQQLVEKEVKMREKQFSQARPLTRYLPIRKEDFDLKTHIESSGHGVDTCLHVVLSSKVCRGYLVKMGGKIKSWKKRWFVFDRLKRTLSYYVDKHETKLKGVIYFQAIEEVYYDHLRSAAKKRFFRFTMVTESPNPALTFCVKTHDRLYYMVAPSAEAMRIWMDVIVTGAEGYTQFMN
Chain of Protein cereblon/Pleckstrin homology-like domain family B member 1 (Homo sapiens) (Q96SW2 whole entry, looked up, the tested form may be a part): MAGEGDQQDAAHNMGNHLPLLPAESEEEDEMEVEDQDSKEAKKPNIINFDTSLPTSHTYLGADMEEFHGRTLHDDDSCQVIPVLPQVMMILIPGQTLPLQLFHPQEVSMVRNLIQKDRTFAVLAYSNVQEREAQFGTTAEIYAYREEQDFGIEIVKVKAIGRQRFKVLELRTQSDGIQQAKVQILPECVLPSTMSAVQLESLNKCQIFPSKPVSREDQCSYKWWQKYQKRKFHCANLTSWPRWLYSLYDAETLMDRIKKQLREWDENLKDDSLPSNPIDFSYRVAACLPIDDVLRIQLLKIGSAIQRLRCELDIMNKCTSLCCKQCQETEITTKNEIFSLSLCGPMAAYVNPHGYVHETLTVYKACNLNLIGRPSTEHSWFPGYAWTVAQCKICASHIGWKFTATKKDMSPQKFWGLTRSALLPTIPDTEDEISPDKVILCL
How it was run: as §1

[8] = biological target: Protein cereblon/WD repeat- and FYVE domain-containing protein 4 (Homo sapiens) (UniProt Q96SW2+Q6ZS81); test: Protac activity at CRBN/WDFY4 in human BxPC-3 cells assessed as WDFY4 degradation incubated for 16 hrs by proteomic analysis; assay type: cell-based
Chain of Protein cereblon/WD repeat- and FYVE domain-containing protein 4 (Homo sapiens) (Q6ZS81 whole entry, looked up, the tested form may be a part): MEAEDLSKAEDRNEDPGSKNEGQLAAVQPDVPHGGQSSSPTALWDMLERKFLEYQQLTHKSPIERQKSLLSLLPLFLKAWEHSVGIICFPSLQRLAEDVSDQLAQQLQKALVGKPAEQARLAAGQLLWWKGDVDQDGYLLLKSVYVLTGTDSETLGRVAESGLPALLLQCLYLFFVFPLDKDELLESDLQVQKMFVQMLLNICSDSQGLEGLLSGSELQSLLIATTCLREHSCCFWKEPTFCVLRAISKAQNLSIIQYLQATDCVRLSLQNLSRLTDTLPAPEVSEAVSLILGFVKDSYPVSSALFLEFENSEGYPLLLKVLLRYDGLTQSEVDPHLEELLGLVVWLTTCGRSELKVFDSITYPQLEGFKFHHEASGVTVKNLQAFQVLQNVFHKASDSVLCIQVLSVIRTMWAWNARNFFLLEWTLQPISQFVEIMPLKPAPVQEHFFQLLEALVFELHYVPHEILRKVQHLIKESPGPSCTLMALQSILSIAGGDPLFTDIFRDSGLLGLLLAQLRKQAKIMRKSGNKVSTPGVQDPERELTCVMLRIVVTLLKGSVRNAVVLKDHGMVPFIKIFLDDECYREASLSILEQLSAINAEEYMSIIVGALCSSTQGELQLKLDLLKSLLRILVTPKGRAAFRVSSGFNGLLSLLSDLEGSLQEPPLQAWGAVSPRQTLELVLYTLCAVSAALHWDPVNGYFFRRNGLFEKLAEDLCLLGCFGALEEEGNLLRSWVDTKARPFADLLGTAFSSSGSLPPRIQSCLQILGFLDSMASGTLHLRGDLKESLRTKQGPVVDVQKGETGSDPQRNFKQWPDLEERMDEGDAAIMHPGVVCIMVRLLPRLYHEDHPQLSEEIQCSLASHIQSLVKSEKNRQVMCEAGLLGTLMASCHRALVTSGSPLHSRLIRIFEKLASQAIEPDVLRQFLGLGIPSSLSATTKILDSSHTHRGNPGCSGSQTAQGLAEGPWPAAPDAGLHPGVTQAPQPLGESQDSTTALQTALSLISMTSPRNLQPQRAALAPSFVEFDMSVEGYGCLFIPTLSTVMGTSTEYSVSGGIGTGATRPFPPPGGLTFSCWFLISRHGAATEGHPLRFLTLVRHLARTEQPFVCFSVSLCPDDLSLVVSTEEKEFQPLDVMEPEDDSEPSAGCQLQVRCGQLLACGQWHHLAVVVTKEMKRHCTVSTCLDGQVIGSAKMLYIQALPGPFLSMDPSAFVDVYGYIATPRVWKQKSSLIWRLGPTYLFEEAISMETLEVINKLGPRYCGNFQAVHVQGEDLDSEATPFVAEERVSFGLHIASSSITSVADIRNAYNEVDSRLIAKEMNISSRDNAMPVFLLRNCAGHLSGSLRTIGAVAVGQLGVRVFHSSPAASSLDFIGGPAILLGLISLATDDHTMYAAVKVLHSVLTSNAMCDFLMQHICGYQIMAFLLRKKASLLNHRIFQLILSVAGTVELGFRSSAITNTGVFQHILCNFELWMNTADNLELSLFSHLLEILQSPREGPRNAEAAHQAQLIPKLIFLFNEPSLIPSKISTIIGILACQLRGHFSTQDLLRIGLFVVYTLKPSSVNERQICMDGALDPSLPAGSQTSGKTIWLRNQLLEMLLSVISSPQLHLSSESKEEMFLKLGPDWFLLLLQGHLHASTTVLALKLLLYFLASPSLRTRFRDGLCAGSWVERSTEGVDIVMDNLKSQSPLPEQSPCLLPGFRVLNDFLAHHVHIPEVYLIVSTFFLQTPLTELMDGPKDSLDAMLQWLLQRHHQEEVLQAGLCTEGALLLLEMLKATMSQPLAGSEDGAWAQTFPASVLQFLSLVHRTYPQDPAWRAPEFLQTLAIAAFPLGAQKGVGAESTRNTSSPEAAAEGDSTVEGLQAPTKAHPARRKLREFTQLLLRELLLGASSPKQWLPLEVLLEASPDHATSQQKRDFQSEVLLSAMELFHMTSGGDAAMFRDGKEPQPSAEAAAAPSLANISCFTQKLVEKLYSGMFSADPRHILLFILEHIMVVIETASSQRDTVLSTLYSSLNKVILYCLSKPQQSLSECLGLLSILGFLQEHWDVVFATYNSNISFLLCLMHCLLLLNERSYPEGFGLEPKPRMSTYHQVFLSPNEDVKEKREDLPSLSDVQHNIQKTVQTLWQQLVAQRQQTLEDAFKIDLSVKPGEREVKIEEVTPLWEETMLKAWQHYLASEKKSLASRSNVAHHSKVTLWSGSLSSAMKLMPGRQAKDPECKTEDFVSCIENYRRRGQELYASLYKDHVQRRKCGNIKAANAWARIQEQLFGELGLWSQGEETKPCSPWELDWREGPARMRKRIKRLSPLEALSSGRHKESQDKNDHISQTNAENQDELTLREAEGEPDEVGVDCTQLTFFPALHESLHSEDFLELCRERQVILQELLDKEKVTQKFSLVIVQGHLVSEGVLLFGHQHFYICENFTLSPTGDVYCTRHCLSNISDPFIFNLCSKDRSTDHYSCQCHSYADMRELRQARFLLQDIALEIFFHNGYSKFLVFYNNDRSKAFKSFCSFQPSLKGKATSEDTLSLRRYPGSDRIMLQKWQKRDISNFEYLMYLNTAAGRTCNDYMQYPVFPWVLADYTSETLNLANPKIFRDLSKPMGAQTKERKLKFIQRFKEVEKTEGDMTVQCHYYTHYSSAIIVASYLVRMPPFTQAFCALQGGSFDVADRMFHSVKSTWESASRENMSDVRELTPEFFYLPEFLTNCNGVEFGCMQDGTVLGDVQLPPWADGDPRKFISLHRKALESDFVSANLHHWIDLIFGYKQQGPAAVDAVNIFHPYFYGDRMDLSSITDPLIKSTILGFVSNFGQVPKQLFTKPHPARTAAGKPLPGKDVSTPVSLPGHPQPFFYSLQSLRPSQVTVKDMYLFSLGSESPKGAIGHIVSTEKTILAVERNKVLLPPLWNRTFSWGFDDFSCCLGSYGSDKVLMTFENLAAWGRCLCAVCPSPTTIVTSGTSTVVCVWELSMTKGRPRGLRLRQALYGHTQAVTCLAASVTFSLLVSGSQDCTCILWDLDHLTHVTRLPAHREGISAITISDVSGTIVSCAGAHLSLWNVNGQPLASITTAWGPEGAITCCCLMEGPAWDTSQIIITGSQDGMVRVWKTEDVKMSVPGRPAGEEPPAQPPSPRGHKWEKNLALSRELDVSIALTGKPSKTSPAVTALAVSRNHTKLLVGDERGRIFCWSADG
Chain of Protein cereblon/WD repeat- and FYVE domain-containing protein 4 (Homo sapiens) (Q96SW2 whole entry, looked up, the tested form may be a part): as the sequence (Q96SW2 whole entry, looked up, the tested form may be a part) above
How it was run: as §2

MIA PaCa-2 = test: Antiproliferative activity against human MIA PaCa-2 cells assessed as reduction in cell viability incubated for 3 days by MTT assay; assay type: functional, cell-based; settings: MIA PaCa-2, 72 h
How it was run: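 MTT assay. Cells were seeded at 3000–6000/well and incubated overnight, then exposed to compound or DMSO vehicle for 3 days in RPMI-1640 or DMEM with 10% FBS at 37 °C, 5% CO2. MTT (3 mg/ml) was added for 3 h at 37 °C, formazan was dissolved in DMSO and absorbance read at 570 nm. IC50 from three independent experiments, mean ± SD.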

log2FC [2]: -0.6
log2FC [7]: -0.64
log2FC [8]: -0.78
IC50 (MIA PaCa-2): 1000 nM
SMILES: O=C1CCC(N2C(=O)c3cccc(NCCCCCC4CCN(CCNC(=O)c5cc6c(o5)C(=O)c5ccccc5C6=O)CC4)c3C2=O)C(=O)N1 (centres undefined)
Activity (BXPC-3 [1]): inactive
log2FC [3]: 0.6
Ratio IC50 [4]: 7
Activity (BXPC-3 [5]): Active
log2FC [6]: 0.66
